The results in this text go back to ChEMBL document CHEMBL1132480, “Synthesis, acid-base behavior, and binding properties of 6-modified myo-inositol 1,4,5-tris(phosphate)s” (J Med Chem, 1999).

Usually IC50 stands for the concentration that gives 50% inhibition.

Data set [1] addresses Inositol 1,4,5-trisphosphate-gated calcium channel ITPR3 (Bos taurus, UniProt Q8WN95). Nature of the data set: Binding affinity against Inositol 1,4,5-trisphosphate receptor on bovine adrenal cortex microsomes.
Data set [2] is described as follows: Equilibrium constant (K3) of the compound. In kind it is ADME. The method, boiled down:
(§1)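 Stepwise macroscopic protonation constants measured over pH 2.5–10, where each phosphate has one titratable proton. Observed NMR chemical shifts were treated as weighted averages of the shifts of the protonated and deprotonated species.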

Data set [3] can be described thus: Equilibrium constant (K2) of the compound. In kind it is ADME. The method, boiled down:
as §1

Data set [4] can be described thus: Equilibrium constant (K1) of the compound. The data set is classed as ADME. The method, boiled down:
as §1

Data set [5] is described as follows: Equilibrium constant (K4) of the compound. In kind it is ADME. The essentials:
as §1

Sequence of Inositol 1,4,5-trisphosphate-gated calcium channel ITPR3 (Q8WN95 whole entry): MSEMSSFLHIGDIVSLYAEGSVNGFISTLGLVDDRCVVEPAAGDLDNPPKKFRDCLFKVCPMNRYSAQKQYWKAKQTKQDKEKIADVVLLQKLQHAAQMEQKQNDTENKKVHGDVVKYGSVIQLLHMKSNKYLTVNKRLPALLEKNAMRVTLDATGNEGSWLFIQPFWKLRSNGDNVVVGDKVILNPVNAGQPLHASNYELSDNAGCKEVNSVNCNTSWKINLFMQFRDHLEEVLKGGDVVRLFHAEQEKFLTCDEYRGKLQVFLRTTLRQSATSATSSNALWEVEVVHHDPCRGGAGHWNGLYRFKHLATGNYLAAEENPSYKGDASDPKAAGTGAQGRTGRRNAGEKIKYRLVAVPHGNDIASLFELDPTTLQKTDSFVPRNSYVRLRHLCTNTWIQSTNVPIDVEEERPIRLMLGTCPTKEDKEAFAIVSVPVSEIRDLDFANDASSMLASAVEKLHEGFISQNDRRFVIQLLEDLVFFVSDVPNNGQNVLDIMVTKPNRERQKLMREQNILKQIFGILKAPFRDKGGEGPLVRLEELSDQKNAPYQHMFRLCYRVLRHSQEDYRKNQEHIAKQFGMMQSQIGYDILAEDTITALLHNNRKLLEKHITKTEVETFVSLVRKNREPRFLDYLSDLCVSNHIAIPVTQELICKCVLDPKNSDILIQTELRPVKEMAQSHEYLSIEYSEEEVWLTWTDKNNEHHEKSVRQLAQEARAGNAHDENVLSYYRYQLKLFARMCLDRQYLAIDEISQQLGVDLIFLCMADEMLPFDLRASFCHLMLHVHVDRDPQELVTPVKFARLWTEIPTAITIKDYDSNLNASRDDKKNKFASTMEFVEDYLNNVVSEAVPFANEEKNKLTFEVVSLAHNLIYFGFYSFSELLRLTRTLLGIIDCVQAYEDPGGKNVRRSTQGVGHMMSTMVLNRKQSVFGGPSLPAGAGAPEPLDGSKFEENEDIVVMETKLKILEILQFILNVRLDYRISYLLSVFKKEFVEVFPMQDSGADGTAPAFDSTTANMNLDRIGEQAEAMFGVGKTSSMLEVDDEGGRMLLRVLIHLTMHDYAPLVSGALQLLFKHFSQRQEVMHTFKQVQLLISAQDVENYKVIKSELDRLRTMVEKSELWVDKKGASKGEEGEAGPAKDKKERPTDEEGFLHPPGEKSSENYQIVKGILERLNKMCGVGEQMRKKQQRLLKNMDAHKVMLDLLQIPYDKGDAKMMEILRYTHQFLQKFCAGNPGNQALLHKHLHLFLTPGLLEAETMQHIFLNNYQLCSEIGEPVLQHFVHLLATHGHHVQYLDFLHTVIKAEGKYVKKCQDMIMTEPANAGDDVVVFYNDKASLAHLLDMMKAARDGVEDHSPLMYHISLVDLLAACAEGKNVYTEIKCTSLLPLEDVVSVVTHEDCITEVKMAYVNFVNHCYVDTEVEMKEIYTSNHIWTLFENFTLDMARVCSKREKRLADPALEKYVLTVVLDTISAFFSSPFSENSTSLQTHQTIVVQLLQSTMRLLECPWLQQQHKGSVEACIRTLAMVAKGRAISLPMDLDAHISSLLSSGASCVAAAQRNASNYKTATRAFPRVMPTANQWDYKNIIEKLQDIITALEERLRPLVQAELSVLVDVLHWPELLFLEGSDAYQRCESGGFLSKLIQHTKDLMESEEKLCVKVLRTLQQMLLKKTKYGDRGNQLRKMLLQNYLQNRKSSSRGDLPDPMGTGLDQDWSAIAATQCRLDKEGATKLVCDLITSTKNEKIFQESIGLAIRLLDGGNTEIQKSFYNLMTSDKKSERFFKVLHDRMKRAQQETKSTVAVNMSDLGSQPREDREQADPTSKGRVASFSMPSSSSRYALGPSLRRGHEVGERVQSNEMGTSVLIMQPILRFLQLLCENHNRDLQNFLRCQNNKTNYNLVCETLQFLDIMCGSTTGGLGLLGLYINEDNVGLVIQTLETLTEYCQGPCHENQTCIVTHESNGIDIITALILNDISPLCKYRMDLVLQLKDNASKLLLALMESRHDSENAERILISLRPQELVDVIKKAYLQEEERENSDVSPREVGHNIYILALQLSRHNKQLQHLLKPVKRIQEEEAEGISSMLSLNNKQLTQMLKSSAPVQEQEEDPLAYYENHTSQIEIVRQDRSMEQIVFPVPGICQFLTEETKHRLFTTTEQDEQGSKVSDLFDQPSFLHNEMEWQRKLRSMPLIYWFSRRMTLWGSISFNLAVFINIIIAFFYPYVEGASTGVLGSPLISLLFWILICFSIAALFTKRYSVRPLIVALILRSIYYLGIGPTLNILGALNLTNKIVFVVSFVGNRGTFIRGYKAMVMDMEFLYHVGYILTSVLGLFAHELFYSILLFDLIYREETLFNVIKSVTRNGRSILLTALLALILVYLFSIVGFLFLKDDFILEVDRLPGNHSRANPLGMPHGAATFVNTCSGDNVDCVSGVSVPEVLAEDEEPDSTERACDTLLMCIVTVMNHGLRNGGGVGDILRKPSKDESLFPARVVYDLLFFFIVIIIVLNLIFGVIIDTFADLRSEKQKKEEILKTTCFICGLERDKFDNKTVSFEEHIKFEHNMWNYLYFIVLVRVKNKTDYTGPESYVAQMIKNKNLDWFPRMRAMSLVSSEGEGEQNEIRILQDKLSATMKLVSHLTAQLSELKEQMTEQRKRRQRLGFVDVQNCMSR

Consider `O=P(O)(O)O[C@@H]1[C@H](O)[C@H](O)[C@@H](OP(=O)(O)O)[C@H](OP(=O)(O)O)[C@H]1F`, for which the IC50 in data set [1] was 2000 nM. The “Log K3” value in data set [2] is given as 5.56. Also, in data set [3], the “Log K2” value was 6.64. The “Log K1” value in data set [4] is 8.76.
With `O=P(O)(O)O[C@@H]1[C@@H](O)[C@@H](O)[C@@H](OP(=O)(O)O)C[C@H]1OP(=O)(O)O`, in data set [1], the IC50 turned out to be 1000 nM. For the same compound, the “Log K3” value in data set [2] was found to be 5.53. For the same compound, the “Log K2” value in data set [3] was determined as 6.65. Besides, the “Log K1” value in data set [4] was found to be 8.3.
For the compound `O=P(O)(O)O[C@@H]1CC[C@@H](OP(=O)(O)O)[C@H](OP(=O)(O)O)C1`, the half-maximal inhibitory concentration (IC50) in data set [1] is 3900 nM.
Consider `O=P(O)(O)O[C@@H]1[C@H](O)[C@H](O)[C@@H](OP(=O)(O)O)[C@H](OP(=O)(O)O)[C@H]1O` [INS(1,4,5)P3], for which the “Log K3” value in data set [2] is 5.31. In addition, the “Log K2” value in data set [3] worked out at 6.4. In addition, in data set [4], the “Log K1” value is reported as 7.85.
For the compound `O=P(O)(O)O[C@@H]1[C@H](O)[C@H](O)[C@@H](OP(=O)(O)O)[C@H](OP(=O)(O)O)[C@@H]1O`, in data set [2], the “Log K3” value is 5.4. Further, in data set [3], the “Log K2” value is given as 6.39. Besides, the “Log K1” value in data set [4] came out at 8.01.
Take `N[C@@H]1[C@@H](OP(=O)(O)O)[C@H](OP(=O)(O)O)[C@@H](O)[C@@H](O)[C@H]1OP(=O)(O)O`: the IC50 in data set [1] was determined as 5000 nM. Moreover, in data set [2], the “Log K3” value came to 5.58. Also, the “Log K4” value in data set [5] worked out at 4.62. Besides, the “Log K2” value in data set [3] stood at 7.35. Also, the “Log K1” value in data set [4] is reported as 10.69.
